Published values collected from several papers.
Compare with care: the assays were run in different laboratories.
Effect on: cell growth or viability

SMILES | cell line | test | setting | IC50 [µM]
Cc1[nH]c(C)c(-c2ccc(-c3cccc(C(F)(F)F)c3)nc2)c(=O)c1Br | HEK293 | – | – | > 10
COc1ccc(F)cc1C(=O)NCc1ccc(-c2nn([C@@H](C)C(F)(F)F)c(N)c2C(N)=O)cc1 | Rec1 | ATP luminescence | 72 h | 0.0031
CC(=O)Oc1ccc2ccc(=O)oc2c1CBr | HEK293 | MTT | 36 h | > 20
COc1cc(Nc2nccc(-c3cnn4nc(OC)ccc34)n2)cc(C(F)(F)F)c1 | MKN-1 | ATP luminescence | – | 0.58
CC(=O)SCc1cc(=O)oc2cc(O)ccc12 | HEK293 | MTT | 36 h | > 20
C=CC(=O)Nc1cc(Nc2nc(N3CCc4sccc4C3)c3cccnc3n2)c(OC)cc1N(C)C | NCI-H1975 | MTT | – | > 50
CC[C@@H](C)[C@H](N)C(=O)N1Cc2ccccc2C1 | SET-2 | ATP luminescence | – | 0.09
C[C@H](O)C(=O)CCCCCCC(=O)Nc1cccc(-c2cn(-c3ccccc3)nn2)c1 | HEK293 | XTT | – | 15.9
C=CC(=O)N1CCC[C@@H](n2nc(-c3ccc(Oc4ccccc4)cc3)c3c(N)ncnc32)C1 | CNE2Z | – | – | > 10
Cc1cc(=O)c(-c2ccc(Oc3cccc(Cl)c3)cc2)c(C)[nH]1 | HEK293 | – | – | > 10
CCC(=O)Nc1cc(Nc2nc(Nc3cnn(C)c3)c3sccc3n2)c(OC)cc1N(C)CCN(C)C | NCI-H1975 | MTT | – | > 50
Cc1ncn2c(=O)n(C)nnc12 | T98G | resazurin | 7 days | 6
Cc1[nH]c(C)c(-c2ccc(OCc3cc(C(F)(F)F)cc(C(F)(F)F)c3)nc2)c(=O)c1Br | HEK293 | – | – | > 10
C=CC(=O)Nc1cccc(Nc2nc(Nc3ccc(OCCOC)cc3)ncc2F)c1 | NCI-H1975 | – | – | 1.27
Cc1c(O)ccc2ccc(=O)oc12 | HEK293 | MTT | 36 h | > 20
C=CC(=O)Nc1cc(Nc2nc(N3CCc4sccc4C3)c3cccnc3n2)c(OC)cc1N1CCC(N(C)C)CC1 | NCI-H1975 | MTT | – | 0.15
CCCCCCCCc1c(C)[nH]c(C)c(Cl)c1=O | HEK293 | – | – | > 10
O=C1NCCc2[nH]c(-c3ccncc3)cc21 | SK-MEL-28 | – | – | 9.6
N[C@@H](CC(=O)N1CCN(C(c2ccc(F)cc2)c2ccc(F)cc2)CC1)C(=O)N1Cc2ccccc2C1 | SET-2 | ATP luminescence | 48 h | 0.368

SMILES | cell line | test | setting | IC50 [µM]
O=c1ccc2ccc(O)c(CO)c2o1 | HEK293 | MTT | 36 h | > 20
Cn1nnc2c(-c3ccccc3)ncn2c1=O | T98G | resazurin | 7 days | 14
C=C(Cl)C(=O)Nc1cc(Nc2nc(N3CCOCC3)c3sccc3n2)c(OC)cc1N(C)CCN(C)C | NCI-H1975 | MTT | – | 0.12
C=CC(=O)N1CCC[C@@H](n2nc(-c3ccc(Oc4ccccc4)cc3)c3c(N)ncnc32)C1 | TMD8 | CCK-8 | 72 h | 0.01
Cc1[nH]c(C)c(-c2ccc(-c3cc(C(F)(F)F)cc(C(F)(F)F)c3)nc2)c(=O)c1Br | HEK293 | – | – | > 10
C=CC(=O)Nc1cccc(N2C(=O)OC(C)c3cnc(Nc4ccc(N5CCN(C)CC5)cc4OC)nc32)c1 (stereo not shown) | TMD8 | CCK-8 | 72 h | 0.028
COc1cc(N(C)CCN(C)C)c(NC(=O)/C=C/C(C)C)cc1Nc1nc(Nc2cnn(C)c2)c2sccc2n1 | NCI-H1975 | MTT | – | 0.297
CC(=O)Oc1ccc2c(CSC(C)=O)cc(=O)oc2c1 | HEK293 | MTT | 36 h | > 20
O=C(Nc1ccc(OC2CCN(Cc3ccccc3)C2)c(Cl)c1)c1cccs1 (stereo not shown) | HEK293 | – | – | > 10
C=C(Cl)C(=O)Nc1cc(Nc2nc(N3CCSCC3)c3sccc3n2)c(OC)cc1N(C)CCN(C)C | NCI-H1975 | MTT | – | 0.165
O=C1Nc2ccccc2-c2cnc(NCc3c(F)ccc4c3CCO4)n3cnc1c23 | KARPAS-422 | CCK-8 | 7 days | 0.0683
COc1cccc(Oc2ccccc2NC(=O)CNC(=O)c2c(C)cc(C)cc2C)c1 | A673 | – | – | 5.5
CCOC(=O)c1c(-c2ccccc2)nc2c(sc3ccccc32)c1O | HEK293 | – | – | > 10
CCCCN(CCCC)C(=O)c1ncn2c(=O)n(C)nnc12 | T98G | resazurin | 7 days | 140
C=C(Cl)C(=O)Nc1cc(Nc2nc(N3CCc4sccc4C3)c3sccc3n2)c(OC)cc1N(C)CCN(C)C | NCI-H1975 | MTT | – | 0.087
COc1c(C)[nH]c(C)c(-c2ccc(Oc3cccc(C(F)(F)F)c3)cc2)c1=O | HEK293 | – | – | > 10
C=C(Cl)C(=O)Nc1cc(Nc2nc(Nc3cnn(C)c3)c3sccc3n2)c(OC)cc1N1CCN(C)CC1 | NCI-H1975 | MTT | – | 0.106
Cn1nnc2c(C(=O)N3CCCC3)ncn2c1=O | T98G | resazurin | 7 days | 186
